# Experimental data from different studies.
# Protocols differ between the studies behind these lines.
# Target: AP2-associated protein kinase 1 (AAK1, Homo sapiens, UniProt Q2M2I8)
SMILES,assay,conditions,remaining binding [%]
Cc1cnn2ncc(-c3ccnc(N(C)C)n3)c2c1,binding,1 µM,91
CCCCN(CCCC)C(=O)CN1C[C@H](c2cc(OC)c3c(c2)OCO3)[C@@H](C(=O)O)[C@@H]1CC(C)(C)CCC,binding,1 µM,100
O=C(NCC1CCOCC1)c1n[nH]cc1NC(=O)c1c(F)cccc1F,"binding, competition with immobilised ligand",1 µM,86
O=C(Nc1cccnn1)N1CC(C/C=C/c2cncc(Oc3ccc(C(F)(F)F)cn3)n2)C1,"cell-free assay, competition with immobilised ligand",1 µM,100
COc1cnc(Nc2cccc(S(N)(=O)=O)c2)nc1N1CCN(c2ccccc2)CC1,"binding, competition with immobilised ligand",1 µM,73
N#CC1(c2ccccn2)CCN(Cc2cc(C(=O)N3CCCC3)c(=O)n3ccccc23)CC1,binding,1 µM,100
O=C(NCCCN1CCOCC1)c1ccc(Nc2nccc(-c3cc4ccccc4s3)n2)cc1,"binding, competition with immobilised ligand",1 µM,27
FC(F)(F)Oc1cccc(-c2cnc3ccc(-c4ccncc4)nn23)c1,"cell-free assay, competition with immobilised ligand",5 µM,14
CC1CCCN1c1nccc(-c2cnn3ncccc23)n1 (stereo not shown),binding,1 µM,100
C=CC(=O)N1CCC(C(=O)NCC(=O)N2CCN(c3nc(-c4cnc(N)nc4C(F)F)nc(N4CCOCC4)n3)CC2)CC1,"binding, competition with immobilised ligand",1 µM,100
CN(c1nccc(-c2cnn3ncccc23)n1)C1CC1,binding,1 µM,100
c1cncc(-c2cccc(Nc3nccc(NC4CCCCC4)n3)c2)c1,"binding, competition with immobilised ligand",10 µM,33
O=C(NCc1ncc(C(F)(F)F)cc1Cl)c1ccc2c(c1)C1(CCS(=O)(=O)CC1)[C@H](C1CC1)N2S(=O)(=O)c1ccc(F)cc1,binding,1 µM,99
C[C@H]1CCN(c2nccc(-c3cnn4ncccc34)n2)C1,binding,1 µM,64
Cc1cnc(Nc2ccc(C(=O)N3CCC(N4CCCC4)CC3)cc2)nc1-c1cc2ccccc2s1,"binding, competition with immobilised ligand",1 µM,22
c1cnn2ncc(-c3ccnc(N4CCC45COC5)n3)c2c1,binding,1 µM,76
O=C(O)c1cc(-c2ccc(C3CCNCC3)cc2)c2ccc(-c3ccc(C(F)(F)F)cc3)cc2c1,binding,1 µM,100
COc1ccnn2ncc(-c3ccnc(N(C)C)n3)c12,binding,1 µM,100
CN(c1ccnc(CNc2nc(Nc3ccc4c(c3)CC(=O)N4)ncc2C(F)(F)F)n1)S(C)(=O)=O,binding,1 µM,27
N[C@@H]1CCN(c2nccc(-c3cnn4ncccc34)n2)C1,binding,1 µM,73
O=c1nc(-c2ccccn2)sc2ccccc12,binding,1 µM,100
O=C(c1ccc(Nc2nccc(-c3cc4ccccc4s3)n2)cc1)N1CCC(N2CCCC2)CC1,"binding, competition with immobilised ligand",1 µM,21
